Laboratory results from ChEMBL document CHEMBL1141747, “New bisbenzylisoquinolines, fatty acid amidic aporphines, and a protoberberine from Formosan Cocculus orbiculatus” (J Nat Prod, 2005).
≈ marks a conversion by molar mass, not a printed value.

Assays:
MDA-MB-231 = assay: Cytotoxicity against human MDA-MB-231 cells; format: functional, cell-based
MCF7 = assay: Cytotoxicity against human MCF7 cells; format: functional, cell-based
[1] = Cytotoxicity against human HONE1 cells at 4 ug/mL; format: functional
How it was run: (§1)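 Samples were tested on the cells at two fixed concentrations, 20 and 4 µg/mL. The value is reported as percent inhibition at each concentration.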

NUGC-3 [2] = assay: Cytotoxicity against human NUGC3 cells at 4 ug/mL; format: functional; how it was run: as §1
[3] = Cytotoxicity against human Hep3B cells; format: functional, cell-based, Hep 3B2
P388 = assay: Antitumor activity against mouse P388 cells xenografted in mouse; format: functional
NUGC-3 [4] = assay: Cytotoxicity against human NUGC3 cells at 20 ug/mL; format: functional; how it was run: as §1
HepG2 = assay: Cytotoxicity against human HepG2 cells; format: functional, cell-based
[5] = Cytotoxicity against human HONE1 cells at 20 ug/mL; format: functional; how it was run: as §1

Q: Which IC50 (MDA-MB-231) does the source give for `COc1ccc2c(c1O)[C@]13CCN[C@@H](C2)C1C(OC)[C@@H](O)[C@@H](O)C3` (some centres not stated) here?
A: 1.2 µg/mL (≈ 3.58 µM)

Q: And the IC50 (MCF7)?
A: 2 µg/mL (≈ 5.96 µM)

Q: And the inhibition at 4 µg/mL [1]?
A: 82%

Q: What about the inhibition at 4 µg/mL (NUGC-3 [2]) of the same compound?
A: 82%

Q: And the IC50 [3]?
A: 2 µg/mL (≈ 5.96 µM)

Q: And the T/C (P388)?
A: 166%

Q: And the inhibition at 20 µg/mL (NUGC-3 [4])?
A: 96%

Q: What about the IC50 (HepG2) of the same compound?
A: 2 µg/mL (≈ 5.96 µM)

Q: And the inhibition at 20 µg/mL [5]?
A: 84%

Q: For `COc1cc2c(c(OC)c1OC)CCN1C(=O)c3c(ccc(OC)c3OC)C[C@@H]21`, which IC50 (MDA-MB-231) is on record?
A: > 30 µg/mL

Q: And the IC50 (MCF7)?
A: > 30 µg/mL

Q: And the IC50 [3]?
A: > 30 µg/mL

Q: What about the IC50 (HepG2) of the same compound?
A: 23.5 µg/mL (≈ 58.8 µM)

Q: Which IC50 (MDA-MB-231) does the source give for `COc1ccc2cc1Oc1ccc(cc1)C[C@H]1c3cc(O)c(c(OC)c3CC[N+]1(C)C)Oc1cc3c(cc1OC)CC[N+](C)=C3C2.[Cl-].[Cl-]` here?
A: > 30 µg/mL

Q: And the IC50 (MCF7)?
A: > 30 µg/mL

Q: What about the IC50 [3] of the same compound?
A: > 30 µg/mL

Q: And the IC50 (HepG2)?
A: > 30 µg/mL

Q: Which results are given for `COc1cc2c3c4c1Oc1cc5c(cc1O4)C(=NCC5)Cc1ccc(O)c(c1)Oc1ccc(cc1)C[C@@H]3N(C)CC2` [DEHYDROAPATELINE]?
A: IC50 (MDA-MB-231): 4.71 µg/mL (≈ 8.62 µM); IC50 (MCF7): 16.3 µg/mL (≈ 29.8 µM); inhibition at 4 µg/mL [1]: 0%; inhibition at 4 µg/mL (NUGC-3 [2]): 0%; IC50 [3]: 4.82 µg/mL (≈ 8.82 µM); inhibition at 20 µg/mL (NUGC-3 [4]): 98%; IC50 (HepG2): 3.61 µg/mL (≈ 6.6 µM); inhibition at 20 µg/mL [5]: 98%

Q: For `COc1ccc2cc1Oc1ccc(cc1)C[C@H]1c3c(cc(OC)c4c3Oc3cc5c(cc3O4)CCN(C)[C@H]5C2)CCN1C` [ISOTRILOBINE], which IC50 (MDA-MB-231) is on record?
A: 1.6 µg/mL (≈ 2.77 µM)

Q: What about the IC50 (MCF7) of the same compound?
A: 3.9 µg/mL (≈ 6.76 µM)

Q: And the inhibition at 4 µg/mL [1]?
A: 79%

Q: And the inhibition at 4 µg/mL (NUGC-3 [2])?
A: 0%

Q: And the IC50 [3]?
A: 0.75 µg/mL (≈ 1.3 µM)

Q: And the inhibition at 20 µg/mL (NUGC-3 [4])?
A: 100%

Q: What about the IC50 (HepG2) of the same compound?
A: 0.6 µg/mL (≈ 1.04 µM)

Q: What about the inhibition at 20 µg/mL [5] of the same compound?
A: 100%

Q: With `CC(=O)O[C@H]1C(=O)[C@@]2(C)[C@H]([C@H](OC(=O)c3ccccc3)[C@]3(O)C[C@H](OC(=O)[C@H](O)[C@@H](NC(=O)c4ccccc4)c4ccccc4)C(C)=C1C3(C)C)[C@]1(OC(C)=O)CO[C@@H]1C[C@@H]2O` [PACLITAXEL] as the compound, how does the IC50 (MDA-MB-231) read?
A: 0.12 µg/mL (≈ 0.141 µM)

Q: What about the IC50 (MCF7) of the same compound?
A: 0.14 µg/mL (≈ 0.164 µM)

Q: And the IC50 [3]?
A: 0.08 µg/mL (≈ 0.0937 µM)

Q: And the IC50 (HepG2)?
A: 0.18 µg/mL (≈ 0.211 µM)
